From ChEMBL document CHEMBL1123521, “Isozyme-specific enzyme inhibitors. 10. Adenosine 5'-triphosphate derivatives as substrates or inhibitors of methionine adenosyltransferases of rat normal and hepatoma tissues” (J Med Chem, 1986)

Experiments:
[1] = target: T1, S-adenosylmethionine synthase isoform type-2 (Rattus norvegicus, UniProt P18298); assay: Inhibitory constant against rat kidney Methionine adenosyltransferase II
Outline: (§1)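 MAT-II from rat kidney extract, taken through DEAE chromatography and diluted 10-fold daily. Duplicate 30-min incubations at 37 °C in 150 mM KCl–15 mM MgCl2–5 mM DTT–50 mM Tris-HCl pH 8.2 with 60 μM [14C]methionine. Mg-complexed inhibitor used at two levels (1-5 × Ki) against six to eight Mg-ATP levels (0.5-4.0 × KM). Product counted on phosphocellulose disks.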

[2] = target: T2, S-adenosylmethionine synthetase (MAT 1 and MAT 2) (Rattus norvegicus, UniProt P13444+P18298); assay: […] rat Methionine adenosyltransferase was reported; assay type: protein assay
Outline: (§2)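 MAT-T partly purified from rat Novikoff hepatoma cells grown intraperitoneally in rats: cytosol extract, DEAE-cellulose, stored at -20 °C, diluted 10-fold for use. Assay run in duplicate, 37 °C for 30 min, in 150 mM KCl–15 mM MgCl2–5 mM DTT–50 mM Tris-HCl pH 8.2 with 60 μM [14C]methionine. Inhibitors given as 1:1 Mg complexes at two levels of 1-5 × Ki, with six to eight Mg-ATP levels (0.5-4.0 × KM).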

[3] = target: T3, S-adenosylmethionine synthase isoform type-1 (Rattus norvegicus, UniProt P13444); assay: Inhibitory constant against rat liver Methionine adenosyltransferase I
Outline: (§3)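 Rat liver MAT-I, prepared free of MAT-II and MAT-III and diluted 5-fold. Duplicate assays at 37 °C, 30 min, in 150 mM KCl–7.5 mM MgSO4–2 mM DTT–50 mM HEPES pH 7.5 with 380 μM [14C]methionine. Two inhibitor levels (1:1 Mg complexes, 1-5 × Ki) run against six to eight Mg-ATP levels spanning 0.5-4.0 × KM. Ki taken from kinetic plots.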

[4] = target: T2, S-adenosylmethionine synthetase (MAT 1 and MAT 2); assay: Competitive inhibition of rat methionine adenosyltransferase, activity expressed as Ki; assay type: protein assay; outline: as §2
[5] = target: T1, S-adenosylmethionine synthase isoform type-2; assay: Inhibitory constant against rat kidney Methionine adenosyltransferase II, activity expressed as Ki; outline: as §1
[6] = target: T3, S-adenosylmethionine synthase isoform type-1; assay: Inhibitory constant against rat liver Methionine adenosyltransferase I, activity expressed as Ki; outline: as §3
[7] = target: T2, S-adenosylmethionine synthetase (MAT 1 and MAT 2); assay: Inhibitory constant against rat methionine adenosyltransferase was reported; assay type: protein assay; outline: as §2

T1 sequence (P18298 whole entry, canonical isoform): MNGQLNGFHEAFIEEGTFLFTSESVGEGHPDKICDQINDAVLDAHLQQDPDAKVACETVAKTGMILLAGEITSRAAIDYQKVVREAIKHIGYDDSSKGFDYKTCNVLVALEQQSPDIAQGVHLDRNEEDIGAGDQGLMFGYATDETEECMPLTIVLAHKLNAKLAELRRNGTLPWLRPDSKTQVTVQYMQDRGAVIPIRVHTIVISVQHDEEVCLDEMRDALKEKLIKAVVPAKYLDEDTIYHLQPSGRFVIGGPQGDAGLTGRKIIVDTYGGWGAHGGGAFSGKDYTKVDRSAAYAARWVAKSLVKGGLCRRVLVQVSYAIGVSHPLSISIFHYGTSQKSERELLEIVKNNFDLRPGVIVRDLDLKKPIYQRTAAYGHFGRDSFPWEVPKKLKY
T3 sequence (P13444 whole entry, canonical isoform): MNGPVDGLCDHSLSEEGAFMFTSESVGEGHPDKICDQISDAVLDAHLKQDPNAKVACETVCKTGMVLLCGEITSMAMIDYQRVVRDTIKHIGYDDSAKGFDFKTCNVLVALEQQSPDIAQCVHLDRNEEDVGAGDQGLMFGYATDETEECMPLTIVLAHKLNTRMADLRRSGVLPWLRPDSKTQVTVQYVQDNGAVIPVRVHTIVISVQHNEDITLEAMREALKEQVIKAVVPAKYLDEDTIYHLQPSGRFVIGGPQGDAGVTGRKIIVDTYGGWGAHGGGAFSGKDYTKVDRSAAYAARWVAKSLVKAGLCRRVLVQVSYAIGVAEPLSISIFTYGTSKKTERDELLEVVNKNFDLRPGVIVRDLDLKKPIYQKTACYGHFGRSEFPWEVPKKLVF

Ki [1] [µM]	Ki [4] [µM]	Ki [5] [µM]	SMILES	Ki [2] [µM]	further results
–	80	190	CC(OP(=O)(O)OP(=O)(O)OP(=O)(O)O)[C@H]1O[C@@H](n2cnc3c(N)ncnc32)[C@H](O)[C@@H]1O (stereo not given in full)	–	Ki [6]: 9 µM
–	180	170	CO[C@H]1[C@@H](O)[C@H](n2cnc3c(N)ncnc32)O[C@@H]1COP(=O)(O)OP(=O)(O)OP(=O)(O)O	–	–
–	170	140	CO[C@@H]1[C@H](O)[C@@H](COP(=O)(O)OP(=O)(O)OP(=O)(O)O)O[C@H]1n1cnc2c(N)ncnc21	–	–
–	37	48	CCCC(OP(=O)(O)OP(=O)(O)OP(=O)(O)O)[C@H]1O[C@@H](n2cnc3c(N)ncnc32)[C@H](O)[C@@H]1O (stereo not given in full)	–	–

Second part, the molecule before the results:

SMILES	Ki [1] [µM]	Ki [4] [µM]	Ki [5] [µM]	Ki [2] [µM]	further results
Nc1ncnc2c1ncn2[C@@H]1O[C@H](COP(=O)(O)OP(=O)(O)NP(=O)(O)O)[C@@H](O)[C@H]1O	5.5	–	–	4	–
Nc1ncnc2c1nc(SCCC(N)C(=O)O)n2C1O[C@H](COP(=O)(O)OP(=O)(O)OP(=O)(O)O)[C@@H](O)[C@H]1O (stereo not given in full)	520	–	–	–	Ki [3]: 3300 µM
CCCCNc1ncnc2c1ncn2C1O[C@H](COP(=O)(O)OP(=O)(O)OP(=O)(O)O)[C@@H](O)[C@H]1O (stereo not given in full)	530	–	–	–	Ki [7]: 210 µM
CSc1nc2c(N)ncnc2n1[C@@H]1O[C@H](COP(=O)(O)OP(=O)(O)OP(=O)(O)O)[C@@H](O)[C@H]1O	–	–	–	530	–
Nc1ncnc2c1ncn2[C@@H]1O[C@H](COP(=O)(O)CP(=O)(O)OP(=O)(O)O)[C@@H](O)[C@H]1O [DIPHOSPHOMETHYLPHOSPHONIC ACID ADENOSYL ESTER]	300	–	–	340	–
CSc1nc(N)c2ncn([C@@H]3O[C@H](COP(=O)(O)OP(=O)(O)OP(=O)(O)O)[C@@H](O)[C@H]3O)c2n1	600	–	–	110	–
